This is an account of results in ChEMBL document CHEMBL4024765 (J Med Chem, 2017).

Converted amounts (≈) assume the structure as drawn. Some results are limits rather than exact numbers.

Data set [1] has as its system Plasmodium falciparum. Description: Antiplasmodial activity against chloroquine-sensitive synchronized trophozoite stage of Plasmodium falciparum NF54 after 48 hrs by NBT dye based LDH assay. Format: functional. The conditions noted are these: NF54, 48 h.
Data set [2] relates to Liver. Nature of the data set: Drug metabolism in BALB/c mouse liver microsomes assessed as N-dealkylation on tertiary amine at 1 uM in presence of NADPH by mass spectrometric analysis. The class given is ADME, microsome. The gist of the method: (§1)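 Compound at 1 μM with 0.35 mg/ml male BALB/c mouse liver microsomes, 1 mM NADPH, 100 mM phosphate pH 7.4, 37 °C, 30 min; triplicate. Stopped by ice-cold acetonitrile with carbamazepine internal standard; parent loss by LC-MS/MS (ESI positive, MRM) as % remaining; scan data screened for putative metabolite fragments.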
Background: Microsomes from liver hold many membrane-bound enzymes, among them those of drug oxidation.

A short description of data set [3]: Metabolic stability in BALB/c mouse liver microsomes assessed as parent compound remaining at 1 uM after 30 mins in presence of NADPH by LC-MS/MS analysis. Format: ADME, microsome. The note with it: read-out: Stability. The gist of the method: as §1
A short description of data set [4]: Intrinsic clearance in BALB/c mouse liver microsomes at 1 uM in presence of NADPH by LC-MS/MS analysis. The note with it: read-out: CLH. The class given is ADME, microsome. The gist of the method: as §1
Data set [5] can be described thus: Half life in BALB/c mouse liver microsomes at 1 uM in presence of NADPH by LC-MS/MS analysis. Format: ADME, microsome. The gist of the method: as §1
The test system of data set [6] is Plasmodium falciparum. Description: Resistance index, ratio of IC50 for chloroquine-resistant synchronized trophozoite stage of Plasmodium falciparum Dd2 to IC50 for chloroquine-sensitive synchronized trophozoite stage of Plasmodium falciparum NF54. Format: functional.
For data set [7], the system named is Plasmodium falciparum. Nature of the data set: Antiplasmodial activity against chloroquine-resistant synchronized trophozoite stage of Plasmodium falciparum Dd2 after 48 hrs by NBT dye based LDH assay. Format: functional. The conditions noted are these: Dd2, 48 h.
In data set [8] the test system is Liver. Description: Drug metabolism in BALB/c mouse liver microsomes assessed as aldehyde reduction at 1 uM in presence of NADPH by mass spectrometric analysis. Format: ADME, microsome. The gist of the method:
as §1

For data set [9], the system named is CHO. Description: Cytotoxicity against CHO cells by MTT assay. The note with it: Cricetulus griseus. The class given is cell-based. The gist of the method: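 MTT assay on CHO cells. DMSO stock diluted in complete medium; 10-fold serial dilutions, 6 concentrations from 100 to 0.001 μg/mL; emetine reference; triplicate on each occasion. IC50 from non-linear fit of full dose-response curves.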

Data set [10] is described as follows: Selectivity index, ratio of IC50 for CHO cells to IC50 for chloroquine-sensitive synchronized trophozoite stage of Plasmodium falciparum NF54. The class given is toxicity. The conditions noted are these: hamster; read-out: Ratio IC50.
In data set [11] the test system is Liver. Description: Drug metabolism in BALB/c mouse liver microsomes assessed as N-dealkylation with oxidative deamination at 1 uM in presence of NADPH by mass spectrometric analysis. The class given is ADME, microsome. The gist of the method: as §1
Data set [12] has as its system Plasmodium falciparum. Description: Antiplasmodial activity against chloroquine-resistant synchronized trophozoite stage of Plasmodium falciparum 7G8 after 48 hrs by NBT dye based LDH assay. The conditions noted are these: 7G8, 48 h. The class given is functional.
The subject of data set [13] is Plasmodium falciparum. Description: Resistance index, ratio of IC50 for chloroquine-resistant synchronized trophozoite stage of Plasmodium falciparum 7G8 to IC50 for chloroquine-sensitive synchronized trophozoite stage of Plasmodium falciparum NF54. Format: functional.
The subject of data set [14] is Liver. Description: Drug metabolism in BALB/c mouse liver microsomes assessed as oxidation of quinoline core or pyridyl ring at 1 uM in presence of NADPH by mass spectrometric analysis. Format: ADME, microsome. The gist of the method:
as §1

The nature of data set [15]: Inhibition of beta hematin formation by detergent based assay. The gist of the method: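 β-hematin formation from hematin in 1 M acetate buffer pH 4.9 with NP40 detergent, compound serially diluted from 20 mM DMSO stock; ~5 h at 37 °C. Free heme complexed with pyridine/acetone/HEPES pH 7.4 solution, absorbance at 405 nm; IC50 from dose-response curves.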
Data set [16] can be described thus: Kinetic solubility of compound in simulating fasting state biorelevant media at pH 6.5 after 2 hrs by shake flask method. Format: physicochemical. The conditions noted are these: fasted-state simulating biorelevant medium, read-out: Kinetic_solubility.
Data set [17] relates to Liver. Description: Drug metabolism in BALB/c mouse liver microsomes assessed as oxidation of aldehyde to carboxylic acid at 1 uM in presence of NADPH by mass spectrometric analysis. The class given is ADME, microsome. The gist of the method:
as §1

For data set [18], the system named is Plasmodium berghei. Nature of the data set: Antimalarial activity against chloroquine-sensitive Plasmodium berghei ANKA infected in C57BL/6 mouse assessed as supression of parasitemia at 30 mg/kg, po administered for 4 consecutive days starting at 2 hrs post infection by peter's test relative to control. The class given is functional. The gist of the method: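 P. berghei ANKA passaged in C57BL/6 donor; test mice infected ip with 200 μL of 1 × 10⁷ parasitized erythrocytes in PBS. Oral dosing 30 mg/kg at 2 h post-infection, then daily D0–D3; PBS-dosed controls. Parasitemia read on D4 from Giemsa-stained, methanol-fixed tail thin films; suppression relative to control.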

The nature of data set [19]: n-Octanol-buffer distribution coefficient, log D of the compound at pH 7.4 […] by HPLC based shake flask method. Format: physicochemical.
A short description of data set [20]: n-Octanol-buffer distribution coefficient, log D of the compound at pH 5 incubated for 4 hrs by UV-vis based shake flask method. The class given is physicochemical.
The test system of data set [21] is Plasmodium falciparum. Nature of the data set: Increase in hemoglobin levels in chloroquine-sensitive synchronized ring stage of Plasmodium falciparum NF54 after 32 hrs by flow cytometric analysis. The class given is functional. The gist of the method:
(§2)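 Sorbitol-synchronized (5%) ring-stage cultures exposed to compound at multiples of IC50 for 32 h; trophozoites freed with 0.05% saponin, PBS-washed, counted by hemocytometer and flow cytometry. Hypotonic lysis/sonication, then sequential SDS/pyridine fractionation into hemoglobin, free heme and hemozoin (SDS/NaOH) fractions; each measured by UV-vis as Fe(III) heme-pyridine complex.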
In general terms: In flow cytometry, cells or beads pass a laser one at a time.

Data set [22] relates to Plasmodium falciparum. Description: Increase in free heme levels in chloroquine-sensitive synchronized ring stage of Plasmodium falciparum NF54 after 32 hrs by flow cytometric analysis. Format: functional. The gist of the method: as §2
Data set [23] concerns Plasmodium falciparum. Description: Decrease in hemozoine formation in chloroquine-sensitive synchronized ring stage of Plasmodium falciparum NF54 after 32 hrs by flow cytometric analysis. The class given is functional. The gist of the method: as §2

For the compound `CN(Cc1ccccc1)Cc1cccc(CNc2ccnc3cc(Cl)ccc23)c1.Cl`, the IC50 in data set [1] stood at 14.4 nM; in [7], 44.5 nM; in data set [9], 9500 nM; in data set [12], 69.6 nM; in data set [15], 13400 nM. Besides, the Drug metabolism result in [2], in data set [8], in data set [11], in data set [14] and in [17] was “Metabolite_Detected” each time. Further, in data set [3], the remaining at 0.5 h, 1 µM turned out to be 3.57%. Also, the CLint scaled at 1 µM in data set [4] amounted to 1110 mL/min/kg. The half-life at 1 µM in data set [5] was found to be 6.15 min. For the same compound, the “Ratio IC50” value came to 3.1 in data set [6] and 4.8 in [13]. In addition, the selectivity ratio in data set [10] was determined as 660. Moreover, the solubility kinetic at 2 h in data set [16] is 51.8 µM. Besides, in [18], the Activity is given as 97.5%. Also, in data set [19], the logD came to 3.56. The logD at 4 h in data set [20] is 1.33.
With `CN(Cc1ccccc1)Cc1cccc(CNc2ccnc3cc(Cl)ccc23)c1` [listing 1 of 2 here], the Activity result in data set [21], in [22] and in data set [23] was “Dose-dependent effect” each time.
As to `CN(Cc1cccc(CNc2ccnc3cc(Cl)ccc23)c1)Cc1ccccn1`, the IC50 in [1] amounted to 30.1 nM; in data set [7], 124 nM; in data set [9], 8300 nM; in data set [12] it was 83.8 nM; in data set [15], 20800 nM. Further, the Drug metabolism entry in data set [2], in data set [8], in [11], in data set [14] and in data set [17] was “Metabolite_Detected” each time. Besides, the remaining at 0.5 h, 1 µM in [3] was found to be 2.96%. Besides, in data set [4], the CLint scaled at 1 µM was found to be 1140 mL/min/kg. Besides, in data set [5], the half-life at 1 µM stood at 5.89 min. Besides, the “Ratio IC50” value in data set [6] came to 4.1; in data set [13] it was 2.8. Moreover, the selectivity ratio in data set [10] stood at 275. Further, the Activity entry was “Dose-dependent effect” in data set [21], “Dose-dependent effect” in data set [22], 97.8% in data set [18] and “Dose-dependent effect” in data set [23]. Also, in [16], the solubility kinetic at 2 h is 59.8 µM (≈ 24.1 µg/mL). In data set [19], this compound displayed a logD of 2.47. Also, the logD at 4 h in data set [20] is 0.82.
On to `C[C@H]1[C@H](OC(=O)CCC(=O)O)O[C@@H]2O[C@@]3(C)CC[C@H]4[C@H](C)CC[C@@H]1[C@@]24OO3` [ARTESUNATE], for which the IC50 in data set [1] is 5.6 nM; in data set [7], 14.3 nM; in data set [12], 7.7 nM. Besides, the “Ratio IC50” value came to 2.6 in [6] and 1.4 in data set [13].
As to `COC(=O)[C@H]1[C@H]2C[C@@H]3c4[nH]c5cc(OC)ccc5c4CCN3C[C@H]2C[C@@H](OC(=O)c2cc(OC)c(OC)c(OC)c2)[C@@H]1OC` [RESERPINE], the solubility kinetic at 2 h in data set [16] was < 5 µM.
As for `CN(Cc1ccccn1)Cc1ccccc1CNc1ccnc2cc(C#N)ccc12`, the IC50 was determined as 127 nM in [1]; 162 nM in [7]; 27600 nM in [9]; 307 nM in data set [12]; 16600 nM in data set [15]. The Drug metabolism result in data set [2], in [8], in data set [11], in data set [14] and in data set [17] was “Metabolite_Detected” each time. The remaining at 0.5 h, 1 µM in data set [3] was determined as 2.08%. The CLint scaled at 1 µM in [4] came out at 1250 mL/min/kg. In addition, the half-life at 1 µM in [5] came to 5.35 min. For the same compound, the results for the “Ratio IC50” value in data set [6] and in data set [13] were 1.3 and 2.4, respectively. Further, the selectivity ratio in data set [10] came out at 218. The Activity entry is “Dose-dependent effect” in data set [21], “Dose-dependent effect” in [22], 47.1% in data set [18] and “Dose-dependent effect” in [23]. In addition, in data set [16], the solubility kinetic at 2 h was 172 µM (≈ 67.8 µg/mL). The logD in [19] was 3.8. In addition, in data set [20], the logD at 4 h came to 0.81.
In the case of `Cc1ncc2n1-c1ccc(Cl)cc1C(c1ccccc1F)=NC2` [MIDAZOLAM], the remaining at 0.5 h, 1 µM in data set [3] was determined as 1.33%. In data set [4], the CLint scaled at 1 µM came to 1420 mL/min/kg. The half-life at 1 µM in [5] worked out at 4.74 min.
In the case of `CCN(CC)CCCC(C)Nc1ccnc2cc(Cl)ccc12` (configuration not stated) [CHLOROQUINE PHOSPHATE], the IC50 in data set [15] turned out to be 26100 nM.
Turning to `CN(Cc1ccccc1)Cc1cccc(CNc2ccnc3cc(Cl)ccc23)c1` [listing 2 of 2 here], the Activity in [18] is recorded as 99.9%.
Still for that read-out and setting: with `CCN(CC)CCCC(C)Nc1ccnc2cc(Cl)ccc12` (configuration not stated) [CHLOROQUINE] the figure was 91.2%.
Turning to `CN(Cc1ccc(CNc2ccnc3cc(Cl)ccc23)cc1)Cc1ccccn1`, the half-maximal inhibitory concentration (IC50) in data set [1] came out at 38.5 nM; in data set [7] it was 151 nM; in data set [9], 15700 nM; in [12] it was 114 nM; in data set [15] it was 17200 nM. In addition, the Drug metabolism result in [2], in data set [8], in data set [11], in [14] and in [17] was “Metabolite_Detected” in each case. In [3], the remaining at 0.5 h, 1 µM was 2.08%. Moreover, the CLint scaled at 1 µM in data set [4] was found to be 1250 mL/min/kg. In data set [5], the half-life at 1 µM was 5.35 min. Also, the “Ratio IC50” value in [6] came to 3.9; in data set [13], 3. Also, in data set [10], the selectivity ratio was 408. Also, the Activity result was “Dose-dependent effect” in data set [21], “Dose-dependent effect” in data set [22], 91.4% in [18] and “Dose-dependent effect” in [23]. The solubility kinetic at 2 h in data set [16] was 197 µM (≈ 79.2 µg/mL). In data set [19], this compound had a logD of 2.85. The compound further registered a logD at 4 h in [20] of 0.84.
With `CCN(CC)CCCC(C)Nc1ccnc2cc(Cl)ccc12` (configuration not stated), the Activity result in data set [21], in data set [22] and in [23] was “Dose-dependent effect” throughout.

As usually defined, the IC50 is the concentration needed to halve the response being measured. A low value points to higher potency. In general, half-life refers to the time needed for the level to fall by half in the phase considered. Usually logD stands for the decadic logarithm of the distribution of all forms, ionised or not, between an organic phase and buffer at a given pH. Read a high logD as a more lipophilic compound.
